FLuc act counter = affects firefly luciferase, flagging false hits in luciferase stimulation screens. P08659. ATPlite luciferase biochemical, luminescence, 10 min; 0 = ATP-free wells, 1 = DMSO control. activation factor at 10 µM. 200,000 tested, under 10 active. AID 1027;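 active = luciferase activation factor, scaled between plate controls, of at least 2 with compound at 10 µM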
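System: Luciferase/luciferin detection reagent, cell-free biochemical luciferase assay | Medium: PBS buffer for ATP | Dosing: Test compounds dosed from 2 mM stocks in 100% DMSO | Timing: 10 min at ambient temperature | Signal: Luminescence measurement of luciferase light output | Evaluation: Luciferase activation, seen as luminescence increase over controls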
FLuc inhib CS = inhibits firefly luciferase, flagging false hits in luciferase inhibition screens; ATPLite firefly luciferase biochemical luminescence, 10 min; inhibition, % at 10 µM; actives 1.5% (n = 200,000);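 active = inhibition above about 50% when tested at 10 µM, limit read from the data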
Diaphorase act = activates diaphorase or chemically reduces, flagging diaphorase assay artifacts | Diaphorase/resazurin coupled assay, resorufin fluorescence, 16 min; hits give high values; 1 = vehicle wells, 0 = NADH-free wells | activation factor at 20 µM | actives 0.005% (n = 190,000) | AID 1229;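 active = diaphorase activity raised at least twofold by the compound at 20 µM; inactive = activation factor below 2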
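Test system: Clostridium kluyveri diaphorase, purified enzyme; input: enzyme 0.07 U/mL final; buffer or medium: 50 mM HEPES pH 7.4 with 4.542 mM MgCl2, 0.005% Tween 20; also added: 0.114 mM NADH and 0.1 mM resazurin, final amounts; schedule: 16 min enzyme reaction, ambient temperature; technique: fluorescence of resorufin, 544 nm excitation, 590 nm emission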
Diaphorase inh = inhibits diaphorase or chemically oxidizes, flagging diaphorase assay artifacts | actives 0.69% (n = 190,000) | inhibition, % at 20 µM | diaphorase resazurin-to-resorufin fluorescence, NADH, 16 min; bacterial (C. kluyveri) enzyme, not human | AID 1217;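 active = primary screen inhibition at 20 µM above a set limit, cut at about 50% in these data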
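Test system: bacterial diaphorase enzyme (C. kluyveri); Quantity: 0.14 U/mL diaphorase, enzyme working solution; Times: reaction incubation of 16 min at room temperature; Measured by: fluorescence of resorufin formed from resazurin, Ex 544/Em 590 nm; Benchmarks: positive control minus NADH, DMSO neutral control.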
PMI activator = activators of human phosphomannose isomerase; P34949; activation factor at 20 µM; actives 0.005% (n = 190,000); purified human PMI, coupled resazurin fluorescence, 20 min; hits give high values; 1 = vehicle control, 0 substrate-free wells; AID 1214;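 active = activation factor of 2 or more at 20 µM, relative to plate controls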
Target sequence (P34949 whole entry, looked up): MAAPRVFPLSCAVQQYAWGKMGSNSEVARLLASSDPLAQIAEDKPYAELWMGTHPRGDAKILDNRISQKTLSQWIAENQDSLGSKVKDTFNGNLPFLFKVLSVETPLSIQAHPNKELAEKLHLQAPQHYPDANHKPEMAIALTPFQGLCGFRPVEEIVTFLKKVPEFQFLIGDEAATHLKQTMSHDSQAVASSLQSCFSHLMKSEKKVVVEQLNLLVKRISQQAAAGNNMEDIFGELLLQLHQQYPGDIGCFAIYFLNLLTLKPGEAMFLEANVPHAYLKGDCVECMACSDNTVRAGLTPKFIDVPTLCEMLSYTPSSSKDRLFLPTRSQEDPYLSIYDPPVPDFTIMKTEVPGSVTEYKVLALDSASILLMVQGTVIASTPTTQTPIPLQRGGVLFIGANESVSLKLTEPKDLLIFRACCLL
PMI act satM6P = activators of human phosphomannose isomerase at near-saturating mannose 6-phosphate; P34949; coupled PMI enzyme assay, resazurin fluorescence, 20 min; hits give high values; 1 = untreated enzyme, 0 = substrate-free blank; activation factor at 20 µM; actives 0.34% (n = 190,000);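 active = activation factor of 2 or more at 20 µM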
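Test system: human PMI in coupled enzyme assay; Input: PMI at 15 ng/mL final; Medium: HEPES buffer, pH 7.4; Schedule: 20 min incubation at room temperature; Technique: resorufin fluorescence at Ex 544/Em 590 nm; Compound: 20 µM single dose; Probe or stimulus: Near-saturating mannose-6-phosphate, 1.0 mM.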
Numbers stand for hits; . = inactive; / = no result shown. Most compounds without a hit are left out; they make up all but 2.5% or so of the library.

SMILES	FLuc act counter	FLuc inhib CS	Diaphorase act	Diaphorase inh	PMI activator	PMI act satM6P
C[C@]12CC[C@@H]3c4ccc(O)cc4CC[C@H]3[C@@H]1CC[C@@H]2O	.	.	.	.	.	.
Cc1ccc(N=Cc2c(C)[nH]n(-c3nc4ccccc4[nH]3)c2=O)cc1	.	79	.	.	.	.
CC/C(=N/Nc1cccc(C)c1)c1cnnc(SC)n1	.	.	.	.	.	2.3
C/C(=N/NC(=O)c1ccc2c(c1)OCO2)c1cccc(NC(=O)C(C)(C)C)c1	.	52.9	.	.	.	.
Cn1cccc1C(=O)C(=O)Nc1ccccc1	.	52	.	.	.	.
CC(C)(C)c1nnc(NC(=O)c2ccc(Cl)nc2)s1	.	.	.	.	.	.
O=C(/C=C/c1ccccc1)Nc1ccc2c(c1)OCCO2	.	94	/	/	/	/
Cc1ccc(C)c(N=Nc2nc3ccccc3n2C)c1	.	75	.	.	.	2.2
O=[N+]([O-])c1ccccc1OCc1nc(-c2cccs2)no1	.	.	.	.	.	.
Cc1nn(-c2cccc(Cl)c2)c2nc(-c3ccco3)cc(C(=O)O)c12	.	.	.	.	.	.
Cc1cccc(NC(=O)CCC(=O)OCC(=O)c2ccc(Oc3ccc([N+](=O)[O-])cc3)cc2)c1	.	.	.	67	.	.
O=C1c2ccccc2NC(c2cn[nH]c2-c2ccccc2)N1O (configuration not stated)	.	.	.	.	.	.
COc1cc2[nH]c(=O)n(CCCC(=O)N3CC=C(c4ccccc4)CC3)c(=O)c2cc1OC	.	.	.	58.1	.	.
Cc1cc(N2C(=O)C3C4C=CC(C4)C3C2=O)ccc1Br (configuration not stated)	.	.	.	.	.	.
COc1ccc(-c2cc3nc4n(c(=O)c3s2)CCC4)cc1	.	83.6	.	.	.	.
CC(C)n1c2ccccc2c2cc([N+](=O)[O-])ccc21	.	.	.	.	.	.
Cc1c(C(=O)OCC(=O)c2ccc3c(c2)OCCO3)oc2ccccc12	.	.	.	.	.	.
Cn1c(O)c(N=NC(=O)CNC(=O)c2ccco2)c2ccccc21	.	.	.	.	.	.
Cc1cc(C)cc(NC(=O)c2ccc(CSc3nnc(C)s3)cc2)c1	.	.	.	.	.	.
COc1ccc2oc(=O)c(/C(C)=N/Nc3ccccc3)cc2c1	.	.	.	.	.	2.5
CC1=NN(Cc2c(C)nn(Cc3ccccc3)c2C)C(C)(C)C1	.	.	.	.	.	.
Cc1ccc(C)c(CSc2ncccc2C(=O)O)c1	.	.	.	.	.	.
O=C1CC(/C=C/c2ccncc2)=Nc2ccccc2N1	.	.	.	.	.	2.1
Cc1ccc(/C=N/Nc2nncc(-c3ccccc3)n2)o1	.	.	.	.	.	.
Nc1c(C(=O)NC2CCCC2)c2nc3ccccc3nc2n1N	.	.	.	50.3	.	.
SMILES	FLuc act counter	FLuc inhib CS	Diaphorase act	Diaphorase inh	PMI activator	PMI act satM6P
CN(c1ccccc1C(=O)N1CCN(c2ccccc2)CC1)S(C)(=O)=O	.	.	.	.	.	.
C/C(=N\Nc1ccc(F)cc1F)c1ccccc1O	.	.	.	.	.	2.3
CCOC(=O)Cc1ccc(NC(=O)c2ccccc2Br)cc1	.	.	.	.	.	.
CCn1nc(C(=O)NNC(=O)COc2ccccc2C)c2ccccc2c1=O	.	.	.	.	.	.
CCC(C)NC(=O)Nc1ccc(Br)cc1 (configuration not stated)	.	.	.	.	.	.
O=C(O)CCC(=O)Nc1ccc(OCC(=O)O)cc1	.	.	.	.	.	.

From PubChem BioAssay
